High-throughput results (PubChem)
Insulin prom act – TRM-6 insulin promoter activation; TRM-6 cells (human fetal islet line), insulin promoter eGFP reporter, imaging; plate-scaled: unstimulated 0, stimulated control 100; activation, % at 2 µM; actives 0.81% (n = 130,000); AID 1296;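 active = activation at 2 µM above a set limit, confirmed on inspection of the cell images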;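 note: share of cells whose green reporter signal exceeds an intensity cutoff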
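Assay system: TRM-6 insulin promoter–eGFP reporter cells / Input: 1,000 cells per well / Medium: Low-glucose (5.5 mM) medium with tamoxifen / Also added: tamoxifen inducer, 0.75 µM, in seeding medium / Timing: overnight tamoxifen, then two-day compound incubation at 37 °C / Signal: automated fluorescence imaging of paraformaldehyde-fixed, Hoechst-counterstained cells, green channel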
* marks the source's active call; other numbers are inactive results; [ ] = dose if it differs, or a comment. This is one part of a sample in which hits are shown more often than they occur.

SMILES	Insulin prom act
Cc1ccc(C2N(c3ccccn3)C(=O)C3CCCN32)o1 (stereo not drawn)	6.7
CCC1(C)OC(c2ccccc2)=C/C(=C/C=C2C(=O)NC(=O)NC2=O)O1 (stereo not drawn)	7.1
Cc1ccc(C(=O)Nc2ccc(Cl)cc2C(=O)c2ccccc2)cc1	113.3
Cc1ccccc1N1C(=O)CC(=O)N(c2ccccc2C)C1=O	-8.3
O=C(NCc1cccnc1)C(Cl)(Cl)Cl	-8.3
C[N+](C)(C)c1ccccc1	6.7
COc1ccc(N=C2SCCCN2C)cc1	512.5*
CCOC(=O)c1cc(CC)sc1/N=C/C1C(=O)NC(=S)NC1=O	295.0*
O=c1c2ccccc2nc(-c2ccco2)n1-c1cccnc1	-2.9
CCCCOc1nc2ccccc2c(=O)n1-c1ccccc1	3.3
CC(=O)OC1N=C(c2ccc(Cl)cc2)c2cc(Br)ccc2NC1=O (stereo not drawn)	7.9
COc1ccc(C2N(c3cc(C)on3)C(=O)C3CCCN32)cc1 (stereo not drawn)	-5.6
O=C(COc1ccccc1)Nc1ccc(Cl)cc1C(=O)c1ccccc1	116.7
OC12ONC(c3ccccn3)C1N1CCC2CC1 (stereo not drawn)	107.7
CCOP(=O)(Cc1cc(C#N)oc1C)OCC	0.0
CCn1c(O)c(C(=O)CC2NCCc3ccccc32)c(=O)n(CC)c1=S (stereo not drawn)	-30.0
CCCc1nc2ccc(Br)cc2c(=O)n1-c1ccc([N+](=O)[O-])c(C(F)(F)F)c1	-8.8
COc1ccc(C2C(C(=O)N3CCC4(CC3)OCCO4)CC(=O)N2c2ccc(OC)cc2)cc1 (stereo not drawn)	0.0
Brc1ccc(C2N3CCCN23)cc1 (stereo not drawn)	508.3*
CCCCCCOc1ccc(CN2CCN(CC)CC2)cc1	6.5
S=C1CN=C(c2ccccc2)c2cc(Cl)ccc2N1	0.0
O=c1c2ccccc2nc(SCC2CCCCO2)n1-c1ccccc1 (stereo not drawn)	366.7*
CCN1/C(=C\C=C\C2=[N+](CC)c3ccccc3C2(C)C)C(C)(C)c2ccccc21	257.1*[toxic and fluoresces]
CC[N+](CC)(CC)CCCOC(=O)C(O)(c1ccccc1)C1CCCCC1 (stereo not drawn)	7.1
COCCNCCOc1ccc(C(C)(C)c2ccccc2)cc1	107.7
O=C(Nc1ccc(Cl)cc1C(=O)c1ccccc1Cl)c1ccco1	230.0*
COc1cc(C2SCC(=O)Nc3c2c(=O)[nH]n3C2CCCCCC2)cc(OC)c1OC (stereo not drawn)	7.7
CCNC(=O)NNC(=O)C1CC(c2cccnc2)=NO1 (stereo not drawn)	0.0
CN1CCN(c2ncnc3nc[nH]c23)CC1	0.0
CC(C)OC(=O)C1C(=O)NC2(C)CC1c1ccccc1O2 (stereo not drawn)	5.4
